What was measured:
Assay type in all cases: functional
RXF 393 = assay: Anticancer activity against Homo sapiens (human) RXF393 cells by SRB assay
Outline: (§1)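 Five-dose NCI 60-cell-line panel testing at tenfold dilutions from 10−4 to 10−8 M, with growth read by sulforhodamine B protein staining. For each cell line: GI50 is the molar concentration giving half growth inhibition; TGI is total growth inhibition (cytostatic); LC50 is the molar concentration killing 50% of the initial cells (cytotoxic).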

A549 = assay: Anticancer activity against Homo sapiens (human) A549/ATCC cells by SRB assay
Outline: (§2)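 NCI 60-line panel, five tenfold dilutions from 10−4 to 10−8 M, growth read by sulforhodamine B staining against untreated controls. From the dose–response per line: GI50 (molar concentration giving half growth inhibition), TGI (molar concentration giving total growth inhibition, cytostatic) and LC50 (molar concentration killing 50% of initial cells, cytotoxic).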

SF-268 = assay: Anticancer activity against Homo sapiens (human) SF268 cells assessed as cell growth at 10 uM by SRB assay; details: read-out: Activity
Outline: (§3)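 Single-dose screen in the NCI 60-human-tumour-cell-line panel (nine cancer types) at 10−5 M. Cell growth was estimated by sulforhodamine B protein staining and reported as percent growth of treated cells relative to untreated controls.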

HOP-92 [1] = assay: Anticancer activity against Homo sapiens (human) HOP92 cells by SRB assay; outline: as §2
HL-60(TB) [2] = assay: Anticancer activity against Homo sapiens (human) HL-60(TB) cells by SRB assay
Outline: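 NCI panel of about 60 human tumour cell lines, tested at five tenfold dilutions from 10−4 to 10−8 M, with sulforhodamine B read-out. GI50 (molar concentration giving half growth inhibition), TGI (total growth inhibition) and LC50 (50% death of initial cells) were calculated for each cell line.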

SR = assay: Anticancer activity against Homo sapiens (human) SR cells by SRB assay
Outline: (§4)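 NCI five-dose follow-up on the 60-line human tumour panel at tenfold dilutions from 10−4 to 10−8 M, with growth read by sulforhodamine B protein assay against untreated controls. For each cell line, GI50 (half growth inhibition), TGI (total growth inhibition) and LC50 (50% death of initial cells) are calculated as molar concentrations.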

HCT-116 = assay: Anticancer activity against Homo sapiens (human) HCT116 cells by SRB assay; outline: as §2
UO-31 = assay: Anticancer activity against Homo sapiens (human) UO31 cells by SRB assay; outline: as §4
786-0 = assay: Anticancer activity against Homo sapiens (human) 786-0 cells assessed as cell growth at 10 uM by SRB assay; details: read-out: Activity
Outline: (§5)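 NCI 60-cell human tumour panel (nine cancer types) screened at one concentration, 10−5 M. Cell growth estimated by sulforhodamine B protein staining and reported as percent growth of treated cells relative to untreated controls.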

HL-60(TB) [3] = assay: Anticancer activity against Homo sapiens (human) HL-60(TB) cells assessed as cell growth at 10 uM by SRB assay; details: read-out: Activity
Outline: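 NCI 60-cell-line human tumour panel screen at a single 10−5 M concentration. Cell growth was estimated by sulforhodamine B protein staining. Results are given as percent growth of treated cells relative to untreated controls.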

Hs-578T = assay: Anticancer activity against Homo sapiens (human) Hs 578T cells by SRB assay; outline: as §2
Malme-3M [4] = assay: Anticancer activity against Homo sapiens (human) MALME-3M cells by SRB assay; outline: as §2
IGROV-1 = assay: Anticancer activity against Homo sapiens (human) IGROV1 cells assessed as cell growth at 10 uM by SRB assay; details: read-out: Activity; outline: as §5
SK-MEL-5 = assay: Anticancer activity against Homo sapiens (human) SK-MEL-5 cells by SRB assay; outline: as §1
LOX IMVI [5] = assay: Anticancer activity against Homo sapiens (human) LOXIMVI cells assessed as cell growth at 10 uM by SRB assay; details: read-out: Activity; outline: as §5
OVCAR-4 = assay: Anticancer activity against Homo sapiens (human) OVCAR4 cells by SRB assay; outline: as §1
HOP-92 [6] = assay: Anticancer activity against Homo sapiens (human) HOP92 cells assessed as cell growth at 10 uM by SRB assay; details: read-out: Activity; outline: as §5
M14 = assay: Anticancer activity against Homo sapiens (human) M14 cells assessed as cell growth at 10 uM by SRB assay; details: read-out: Activity; outline: as §5
K562 = assay: Anticancer activity against Homo sapiens (human) K562 cells assessed as cell growth at 10 uM by SRB assay; details: read-out: Activity; outline: as §5
Malme-3M [7] = assay: Anticancer activity against Homo sapiens (human) MALME-3M cells assessed as cell growth at 10 uM by SRB assay; details: read-out: Activity; outline: as §5
LOX IMVI [8] = assay: Anticancer activity against Homo sapiens (human) LOXIMVI cells by SRB assay; outline: as §2
EKVX = assay: Anticancer activity against Homo sapiens (human) EKVX cells assessed as cell growth at 10 uM by SRB assay; details: read-out: Activity; outline: as §5
MDA-MB-468 [9] = assay: Anticancer activity against Homo sapiens (human) MDA-MB-468 cells assessed as cell growth at 10 uM by SRB assay; details: read-out: Activity; outline: as §3
[10] = Anticancer activity against Homo sapiens (human) RPMI8266 cells assessed as cell growth at 10 uM by SRB assay; details: read-out: Activity; outline: as §3
U-251 = assay: Anticancer activity against Homo sapiens (human) U251 cells assessed as cell growth at 10 uM by SRB assay; details: read-out: Activity
Outline: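 NCI 60-cell human tumour panel (leukemia, melanoma, lung, colon, CNS, breast, ovarian, prostate, renal lines) given a single 10−5 M dose. Growth is expressed as percent growth of treated cells relative to untreated controls, with cell growth/viability estimated by sulforhodamine B protein staining.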

HOP-62 = assay: Anticancer activity against Homo sapiens (human) HOP62 cells by SRB assay; outline: as §2
SNB-75 = assay: Anticancer activity against Homo sapiens (human) SNB75 cells assessed as cell growth at 10 uM by SRB assay; details: read-out: Activity; outline: as §3
ACHN [11] = assay: Anticancer activity against Homo sapiens (human) ACHN cells assessed as cell growth at 10 uM by SRB assay; details: read-out: Activity; outline: as §5
MDA-MB-468 [12] = assay: Anticancer activity against Homo sapiens (human) MDA-MB-468 cells by SRB assay; outline: as §1
MDA-MB-231 = assay: Anticancer activity against Homo sapiens (human) MDA-MB-231/ATCC cells assessed as cell growth at 10 uM by SRB assay; details: read-out: Activity; outline: as §5
MDA-MB-435 = assay: Anticancer activity against Homo sapiens (human) MDA-MB-435 cells assessed as cell growth at 10 uM by SRB assay; details: read-out: Activity; outline: as §3
ACHN [13] = assay: Anticancer activity against Homo sapiens (human) ACHN cells by SRB assay; outline: as §2
UACC-257 = assay: Anticancer activity against Homo sapiens (human) UACC257 cells by SRB assay; outline: as §4
HT-29 = assay: Anticancer activity against Homo sapiens (human) HT-29 cells by SRB assay; outline: as §2
[14] = read-out: pLC50 (the source's name) (converted)

Question: Which results are given for `O=c1sc2c(Cl)nc(-c3ccccc3)nc2n1-c1ccccc1`?
Answer: GI50 (RXF 393): 2.4 µM; LC50 (RXF 393): 38 µM; TGI (RXF 393; read-out: pTGI (converted)): 8.91 µM; GI50 (A549): 43.7 µM; growth at 10 µM (SF-268): 52%; GI50 (HOP-92 [1]): 3.09 µM; TGI (HOP-92 [1]; read-out: pTGI (converted)): 67.6 µM; GI50 (HL-60(TB) [2]): 5.89 µM; GI50 (SR): 2.63 µM; TGI (SR; read-out: pTGI (converted)): 21.4 µM; GI50 (HCT-116): 2.09 µM; CC50 (HCT-116; [14]): 9.55 µM; TGI (HCT-116; read-out: pTGI (converted)): 4.47 µM; GI50 (UO-31): 1.32 µM; TGI (UO-31; read-out: pTGI (converted)): 2.88 µM; growth at 10 µM (786-0): 41%; growth at 10 µM (HL-60(TB) [3]): 38%; GI50 (Hs-578T): 3.31 µM; TGI (Hs-578T; read-out: pTGI (converted)): 18.6 µM; GI50 (Malme-3M [4]): 14.8 µM; TGI (Malme-3M [4]; read-out: pTGI (converted)): 79.4 µM; growth at 10 µM (IGROV-1): -65%; GI50 (SK-MEL-5): 15.5 µM; growth at 10 µM (LOX IMVI [5]): -44%; GI50 (OVCAR-4): 5.01 µM; TGI (OVCAR-4; read-out: pTGI (converted)): 35.5 µM; growth at 10 µM (HOP-92 [6]): 24%; growth at 10 µM (M14): 16%; growth at 10 µM (K562): 19%; growth at 10 µM (Malme-3M [7]): 62%; GI50 (LOX IMVI [8]): 2.04 µM; CC50 (LOX IMVI [8]; [14]): 18.2 µM; TGI (LOX IMVI [8]; read-out: pTGI (converted)): 4.79 µM; growth at 10 µM (EKVX): 84%; growth at 10 µM (MDA-MB-468 [9]): 20%; growth at 10 µM [10]: 75%; growth at 10 µM (U-251): 20%; GI50 (HOP-62): 3.63 µM; CC50 (HOP-62; [14]): 72.4 µM; TGI (HOP-62; read-out: pTGI (converted)): 15.5 µM; growth at 10 µM (SNB-75): 12%; growth at 10 µM (ACHN [11]): 42%; GI50 (MDA-MB-468 [12]): 3.63 µM; growth at 10 µM (MDA-MB-231): 37%; growth at 10 µM (MDA-MB-435): 26%; GI50 (ACHN [13]): 6.92 µM; GI50 (UACC-257): 8.91 µM; TGI (UACC-257; read-out: pTGI (converted)): 31.6 µM; GI50 (HT-29): 3.89 µM; TGI (HT-29; read-out: pTGI (converted)): 19.1 µM

From ChEMBL document CHEMBL3045605, “Synthesis and anticancer evaluation of novel 3,5-diaryl-thiazolo[4,5-d]pyrimidin-2-one derivatives” (2013)
